ChEMBL document CHEMBL4610039, “Design, synthesis and apoptosis-related antiproliferative activities of chelidonine derivatives” (Bioorg Med Chem Lett, 2020)

How the values were obtained:
HepG2 = assay: Antiproliferative activity against human HepG2 cells assessed as reduction in cell growth after 72 hrs by MTT assay; assay type: functional, cell-based; settings: HepG2, 72 h
Procedure, shortened: (§1)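 Human HepG2, MCF-7, HCT-116 and K562 tumour cells plus normal L-02 hepatocytes and PBMCs were exposed to compounds for 72 h and growth was read by MTT. 5-Fu served as positive control. IC50 is the concentration inhibiting 50% of cell growth, given as mean ± standard deviation of three independent experiments.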

PBMC = assay: Cytotoxicity against human PBMC assessed as reduction in cell growth after 72 hrs by MTT assay; assay type: cell-based; procedure, shortened: as §1
K562 [1] = assay: Induction of cell cycle arrest in human K562 cells assessed as accumulation at G2/M phase at 0.55 uM after 72 hrs by propidium iodide staining based flow cytometry (reference value: 8.19%); assay type: functional
Procedure, shortened: (§2)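 For cell cycle, K562 cells were treated 72 h at 0, 0.55, 1.10 or 2.20 μM, with a solvent control. Cells were stained with PI and G1, S and G2/M fractions determined by flow cytometry.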

K562 [2] = assay: Induction of cell cycle arrest in human K562 cells assessed as accumulation at G1 phase at 1.10 uM after 72 hrs by propidium iodide staining based flow cytometry (reference value: 56.13%); assay type: functional; procedure, shortened: as §2
K562 [3] = assay: Induction of cell cycle arrest in human K562 cells assessed as accumulation at G1 phase at 2.20 uM after 72 hrs by propidium iodide staining based flow cytometry (reference value: 56.13%); assay type: functional; procedure, shortened: as §2
K562 [4] = assay: Induction of cell cycle arrest in human K562 cells assessed as accumulation at G2/M phase at 2.20 uM after 72 hrs by propidium iodide staining based flow cytometry (reference value: 8.19%); assay type: functional; procedure, shortened: as §2
K562 [5] = assay: Induction of apoptosis in human K562 cells assessed as viable cells at 0.55 uM after 48 hrs by annexin V-FITC/propidium iodide staining based flow cytometry (reference value: 96.26%); assay type: functional; settings: K562, 48 h, read-out: Activity
K562 [6] = assay: Induction of apoptosis in human K562 cells assessed as late apoptotic cells at 0.55 uM after 48 hrs by annexin V-FITC/propidium iodide staining based flow cytometry (reference value: 0.73%); assay type: functional
K562 [7] = assay: Induction of apoptosis in human K562 cells assessed as necrotic cells at 1.10 uM after 48 hrs by annexin V-FITC/propidium iodide staining based flow cytometry (reference value: 0.78%); assay type: functional
K562 [8] = assay: Induction of apoptosis in human K562 cells assessed as early apoptotic cells at 2.20 uM after 48 hrs by annexin V-FITC/propidium iodide staining based flow cytometry (reference value: 2.23%); assay type: functional
K562 [9] = assay: Induction of apoptosis in human K562 cells assessed as late apoptotic cells at 2.20 uM after 48 hrs by annexin V-FITC/propidium iodide staining based flow cytometry (reference value: 0.73%); assay type: functional
K562 [10] = assay: Induction of apoptosis in human K562 cells by annexin V-FITC/propidium iodide staining based flow cytometry; assay type: functional, cell-based
K562 [11] = assay: Induction of mitochondrial membrane potential loss in human K562 cells assessed as cell population with mitochondrial membrane potential collapse at 1.10 uM after 48 hrs by JC1 staining-based flow cytometry analysis (reference value: 7.04%); assay type: functional

SMILES: CN1Cc2c(ccc3c2OCO3)[C@H]2[C@@H](OC(=O)CCCC(=O)OCC#CCOc3no[n+]([O-])c3S(=O)(=O)c3ccccc3)Cc3cc4c(cc3[C@H]21)OCO4
- IC50 (HepG2): 3.91 µM
- IC50 (PBMC): > 40 µM
- Activity (K562 [1]): 10.28%
- Activity (K562 [2]): 41.27%
- Activity (K562 [3]): 32.41%
- Activity (K562 [4]): 7.87%
- viability at 0.55 µM (K562 [5]): 88.3%
- Activity (K562 [6]): 3.47%
- Activity (K562 [7]): 0.66%
- Activity (K562 [8]): 24.84%
- Activity (K562 [9]): 28.97%
- Activity (K562 [10]): Dose-dependent effect
- Activity (K562 [11]): 28.66%
